Structures are written as SMILES. Unmarked numbers belong to inactive results. Results filed as inconclusive are left out. Active and inactive are the calls of the source.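 The calls were made as follows, unless noted: active = growth inhibition above 25% in both replicates, a cutoff set 3 SD above the mean; inconclusive = above 25% in only one replicate; inactive = the rest.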

Test [1] in a line: S. cerevisiae growth inhibition in permissive medium (OD615), pilot counter-assay for S. cerevisiae lifespan shortening project, permissive growth control (AID 705). The conditions noted are these: OD615, 24 h, at 10 µM, stronger effect = higher value. The method, boiled down: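 System – S. cerevisiae with engineered DeaD lifespan system · Buffer or medium – SC raffinose/galactose permissive medium · Schedule – cells pre-grown 4 h, then 24 h compound exposure, 30 °C humidified · Technique – culture turbidity as optical density at 615 nm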

The nature of test [2]: S. cerevisiae growth inhibition in restrictive medium, OD615, pilot screen, restrictive growth control, yeast lifespan reduction project (AID 706;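 active = growth inhibition above a set limit, 3 SD over mean compound inhibition, in both replicates, cut at about 43% in these data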;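 also: modified DeaD lifespan yeast strain shifted to restrictive glucose medium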). The conditions noted are these: OD615, 48 h, at 10 µM, stronger effect = higher value. Put shortly: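 Material: engineered S. cerevisiae DeaD strain / Medium: glucose-based CSMM-D restrictive medium / Compound: single dose of 10 µM compound final, 0.25% DMSO / Timing: 4 h pre-incubation, 48 h exposure at 30 °C / Technique: OD615 absorbance reading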

A short description of test [3]: doxorubicin toxicity protection in MRP-1 cells – H69AR cells, CellTiter-Glo, duplicate, MRP-1 activator project, pilot screen (AID 807;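 active = viability increase at or above a cutoff of the median across tested compounds plus 3 SD, cut at about 8.5% in these data, passing the limit was not always enough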;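 also: compound pretreatment 18-22 h then 72 h combined with doxorubicin; 0% = doxorubicin alone and 100% = vehicle without doxorubicin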). The conditions noted are these: H69AR viability with doxorubicin, CellTiter-Glo luminescence; at 10 µM; stronger effect = higher value.
Test [4] in a line: viability of HCT116 without oncogenic beta-catenin – human colon tumor cells, pilot screen (AID 823;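 active = cell viability at or below a set limit in both duplicate runs, the limit being the all-compound median minus 4 SD, cut at about 23% in these data, passing the limit was not always enough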;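 also: 0% = wells killed by 20 µM Hyamine and 100% = untreated DMSO cell wells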). The conditions noted are these: HCT116 beta-catenin knockout viability, CellTiter-Glo, 60 h; at 10 µM; stronger effect = lower value.
Test [5] is described as follows: viability of PTEN-null HCT116 cells – cell-based, HCT116 clonal line, CellTiter-Glo, pilot screen (AID 824;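 active = viability at or below 27.92% in each of two runs, the all-compound median minus 4 SD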;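 also: 0% = 20 µM Hyamine control and 100% = vehicle cell control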). The conditions noted are these: HCT116 PTEN-deleted viability, 60 h, at 10 µM, stronger effect = lower value.
Test [6] in a line: RAM pathway blockade in budding yeast – dse1pr::URA3 reporter, 5-FOA selection, pilot screen (AID 869;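 active = inhibition over a set limit, the all-compound mean plus 3 SD, in both replicate runs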;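 also: 0% = DMSO wells with no growth and 100% = 10 µM 1-NA-PP1 with full growth; RAM network block rescues cells from 5-FOA so hits raise OD615 growth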). The conditions noted are these: S. cerevisiae dse1pr::URA3 5-FOA growth, OD615, 2 d; at 10 µM; stronger effect = higher value; strain carries analog-sensitive mutant Cbk1 kinase.
Test [7] in a line: RAM signaling pathway blockade in yeast – S. cerevisiae, Pdr1DBD-CYC8 efflux-inhibited sensitized strain, primary screen (AID 1298;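 active = RAM network inhibition above 8.4% in each of two replicates, 3 SD over the compound average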;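 also: 0% = DMSO untreated cells without growth and 100% = 10 µM 1-NA-PP1 full growth; higher means more yeast growth rescued from 5-FOA killing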). The conditions noted are these: S. cerevisiae cbk1-as DSE1-URA3 strain, 5-FOA growth OD615, 2 d; at 50 µM; stronger effect = higher value.

Take `COc1ccc(-n2c(Cc3cccn3C)nnc2SCC(=O)N2CCOCC2)cc1`: the growth inhibition in test [1] was 3.14%; in test [2] it was 10.2%. In test [3], the viability increase is -1.11%. The viability in test [4] was 103%; in test [5], 96%. In test [6], the inhibition was 1.11%. In test [7], the RAM network inhibition is 0.98%.

With `Cc1ccc(NC(=O)C2CCN(S(=O)(=O)c3cccc4cccnc34)CC2)nc1`, the growth inhibition was 2.12% in test [1] and -7.59% in test [2]. Further, the viability increase in test [3] was -2.71%. Also, the values for the viability in test [4] and in test [5] were 88.1% and 87.2%, respectively. Also, the inhibition in test [6] was -0.475%. Moreover, in test [7], the RAM network inhibition is 3.26%.

As for `CC(=O)c1ccc(OCC(C)C)c(CC(C(N)=O)C(N)=O)c1`, the growth inhibition was 1.42% in test [1] and -5.6% in test [2]. Also, in test [3], the viability increase was -1.7%. Further, the figures for the viability in test [4] and in test [5] were 108% and 96.1%, respectively. Besides, the inhibition in test [6] is 1.66%. For the same compound, in test [7], the RAM network inhibition is -0.2%.

Turning to `CCOC(=O)C1=C(CS(=O)(=O)c2ccccc2)NC(=O)NC1c1ccccc1OCC` (stereo unspecified), the growth inhibition in test [1] is -15.1%; in test [2], -5.42%. Also, the viability increase in test [3] is 0.13%. The figures for the viability in test [4] and in test [5] were 98.7% and 101%, respectively. For the same compound, the inhibition in test [6] is 2.07%. The RAM network inhibition in test [7] is -0.04%.

In the case of `CCN(CC)C(=O)c1cc2sc3ccccc3c2s1`, the figures for the growth inhibition in test [1] and in test [2] were -11.5% and -2.27%, respectively. For the same compound, the viability increase in test [3] was 0.41%. The viability in test [4] was 88.1%; in test [5] it was 95%. Also, the inhibition in test [6] is -0.05%. For the same compound, the RAM network inhibition in test [7] was 3.43%.

Consider `COc1ccc(C2(C(F)(F)F)NC(=O)N(C)C(=O)N2C)cc1` (stereo unspecified), for which the growth inhibition in test [1] is -14.7%; in test [2], -19.5%. Besides, the viability increase in test [3] was -0.46%. For the same compound, the viability in test [4] is 99%; in test [5], 101%. Besides, the inhibition in test [6] is 1.11%. Also, the RAM network inhibition in test [7] was 2.74%.

Regarding `CCOC(=O)N1CCC(NC(=O)CCc2c(C)nc3c(c(C)nn3-c3ccccc3)c2C)CC1`, the growth inhibition was -8.02% in test [1] and 0.22% in test [2]. For the same compound, the viability increase in test [3] was -1.37%. The viability in test [4] was 100%; in test [5], 89.5%. Further, the inhibition in test [6] is 2.38%. Also, the RAM network inhibition in test [7] was 4.08%.

For the compound `CCC(C)NC(=O)CCCCCn1c(=O)[nH]c2cc(OC)c(OC)cc2c1=O` (stereo unspecified), the growth inhibition was -18.5% in test [1] and -7.55% in test [2]. The viability increase in test [3] was -2.36%. For the same compound, the viability was 88% in test [4] and 93% in test [5]. In addition, the inhibition in test [6] is 0.065%. Moreover, the RAM network inhibition in test [7] was 2.96%.

Turning to `CCCN(CCC)C(=O)COc1cc(=O)n(CC)c2ccccc12`, the growth inhibition in test [1] is -17.4%; in test [2] it was -2.75%. The viability increase in test [3] was -1.75%. The viability in test [4] was 99.8%; in test [5], 89.3%. Besides, the inhibition in test [6] was 0.52%. Besides, the RAM network inhibition in test [7] is 0.9%.

With `O=C(C1CCCN(c2nnc(-n3cccc3)s2)C1)N1CCN(c2ccccc2)CC1` (stereo unspecified), the growth inhibition in test [1] was -4%; in test [2] it was -4.55%. The viability increase in test [3] is -1.11%. Moreover, the viability in test [4] was 88.9%; in test [5], 86.5%. Besides, in test [6], the inhibition is 0.485%. Moreover, the RAM network inhibition in test [7] is 1.12%.

In the case of `O=C(NCCN1CCN(c2ccccc2F)CC1)C1CCCN(S(=O)(=O)c2cnc[nH]2)C1` (stereo unspecified), the growth inhibition in test [1] was 5.84%; in test [2], 3.21%. For the same compound, in test [3], the viability increase was -1.19%. For the same compound, the values for the viability in test [4] and in test [5] were 104% and 98%, respectively. Moreover, in test [6], the inhibition was 2.38%. Also, the RAM network inhibition in test [7] is 0.68%.

With `CCOC(=O)C(C(=O)OCC)c1cc(Br)c2noc3c2c1C(=O)c1ccccc1-3`, the growth inhibition in test [1] is -15.6%; in test [2], -3.25%. The viability increase in test [3] was -8.25%. For the same compound, the viability was 1.06% (active) in test [4] and 1.23% (active) in test [5]. For the same compound, the inhibition in test [6] was 1.65%. Besides, the RAM network inhibition in test [7] was 1.87%.

Regarding `CCn1cc(SCC(N)=O)c2ccccc21`, the growth inhibition is -13.8% in test [1] and -17.4% in test [2]. For the same compound, the viability increase in test [3] was 0.17%. Besides, the figures for the viability in test [4] and in test [5] were 99.1% and 92.3%, respectively. In addition, in test [6], the inhibition is 1.14%. In test [7], the RAM network inhibition was 8.71%.

`CCOC(=O)N1CCC(N2Cc3cccc(C(=O)NCc4ccccn4)c3C2=O)CC1`: the growth inhibition was -4.83% in test [1] and 8.18% in test [2]. The viability increase in test [3] is -5.24%. Further, the viability in test [4] is 99.8%; in test [5], 102%. Also, in test [6], the inhibition is 2.19%. In addition, the RAM network inhibition in test [7] was -1.14%.

In the case of `Cc1sc2nc(SCC(=O)NCc3ccco3)[nH]c(=O)c2c1C`, the results for the growth inhibition in test [1] and in test [2] were -4% and -4.97%, respectively. Besides, in test [3], the viability increase is -3.92%. Also, the viability in test [4] is 106%; in test [5], 101%. Also, the inhibition in test [6] was 2.67%. The RAM network inhibition in test [7] was 5.12%.

Consider `Cn1c(C(=O)NCCN2CCCCCC2)cc2c(=O)n(C)c3ccccc3c21`, for which the results for the growth inhibition in test [1] and in test [2] were -1.66% and 0.56%, respectively. Also, in test [3], the viability increase was -5.04%. For the same compound, the values for the viability in test [4] and in test [5] were 65.7% and 74.9%, respectively. Further, the inhibition in test [6] was 1.29%. Moreover, in test [7], the RAM network inhibition was 5.21%.

Consider `Cc1sc2nc(SC(C)C)nc(N)c2c1C`, for which the growth inhibition in test [1] was 6.53%; in test [2], 7.72%. Further, in test [3], the viability increase was 0.28%. In addition, the viability in test [4] is 103%; in test [5], 104%. Also, the inhibition in test [6] was 1.69%. In addition, the RAM network inhibition in test [7] is 4.8%.

For `CCOc1cccc2sc(NC(=O)c3ccc(Br)s3)nc12`, the growth inhibition in test [1] is -25.6%; in test [2] it was -9.82%. In addition, the viability increase in test [3] is -3.55%. For the same compound, the results for the viability in test [4] and in test [5] were 65.4% and 58%, respectively. For the same compound, in test [6], the inhibition is 2.42%. For the same compound, the RAM network inhibition in test [7] was 4.63%.

Values taken from PubChem BioAssay.
